Screens (PubChem BioAssay)
UBC13 polyUb: inhibitors of human UBC13 polyubiquitin chain formation; P61088; TR-FRET; inhibition, % at 20 µM; 0.47% of 330,000 active; AID 485273; in the data active = inhibition above about 45%, passing the limit was not always enough
Target sequence (P61088 whole entry, looked up): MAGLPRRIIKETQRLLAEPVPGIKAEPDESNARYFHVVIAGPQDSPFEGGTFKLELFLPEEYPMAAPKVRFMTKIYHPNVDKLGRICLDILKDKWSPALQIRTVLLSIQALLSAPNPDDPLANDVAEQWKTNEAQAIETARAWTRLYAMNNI
MEKK2wt PB1 HTS: raises or lowers MEK5 binding to wildtype human MEKK2 PB1 domain; Q9Y2U5; bead flow cytometry, Alexa488-MEK5 binding to MEKK2 WT; actives lie on both sides; binding response (% of control), % at 10 µM; 1.1% of 290,000 active; in the data active = binding response below about 67% or above about 130%
Apaf-1 inh: human Apaf-1 inhibition | reconstituted apoptosome caspase-3 activity, DEVD-Rh110 fluorescence | O14727 | inhibition, % at 20 µM | 0.71% of 330,000 active; active = inhibition of at least 40% at 20 µM;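 note: plate controls were DMSO wells for no effect and DEVD-CHO caspase inhibitor wells for full effect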
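Medium: Hepes buffer, pH 7.5 / System: biochemical Apaf-1 apoptosome reconstitution / Measured by: Rh110 fluorescence, excitation 480 nm, emission 540 nm / Times: compound with Apaf-1, dATP, procaspase-3 30 min, then 50 min reaction, room temperature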
MEKK3 PB1 HTS: raises or lowers MEK5 binding to the human MEKK3 PB1 domain; Q99759; bead-based flow cytometry, Alexa488-MEK5 binding to MEKK3; actives lie on both sides; 0 = blocked by unlabeled MEK5, 100 = vehicle; binding response (% of control), % at 10 µM; 1.4% of 290,000 active;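 active = binding response more than 3 SD above or below the average of its plate-row segment, actives on both sides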;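 note: Alexa488 bead fluorescence after subtracting the streptavidin-only scavenger bead signal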
Target sequence (Q99759 whole entry, looked up, the tested form may be a part): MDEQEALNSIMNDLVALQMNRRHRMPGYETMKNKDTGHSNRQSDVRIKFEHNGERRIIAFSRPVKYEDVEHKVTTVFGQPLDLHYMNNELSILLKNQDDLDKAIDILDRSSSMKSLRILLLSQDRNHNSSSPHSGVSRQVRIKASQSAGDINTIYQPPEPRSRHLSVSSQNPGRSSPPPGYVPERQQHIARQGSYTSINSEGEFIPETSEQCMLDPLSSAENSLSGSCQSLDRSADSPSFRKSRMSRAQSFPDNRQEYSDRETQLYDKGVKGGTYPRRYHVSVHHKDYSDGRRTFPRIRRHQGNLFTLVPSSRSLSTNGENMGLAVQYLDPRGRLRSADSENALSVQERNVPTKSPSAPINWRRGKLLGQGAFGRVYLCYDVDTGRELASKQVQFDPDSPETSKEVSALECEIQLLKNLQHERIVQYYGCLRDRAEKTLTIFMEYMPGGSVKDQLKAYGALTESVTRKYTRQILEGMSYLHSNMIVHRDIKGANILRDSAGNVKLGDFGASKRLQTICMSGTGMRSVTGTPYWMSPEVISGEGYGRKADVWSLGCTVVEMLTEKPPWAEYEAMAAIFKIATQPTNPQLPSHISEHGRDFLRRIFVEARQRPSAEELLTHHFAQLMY
MEKK2mut PB1 HTS: signal of MEK5 binding to mutant human MEKK2 PB1 domain; percent response, % at 10 µM; bead flow cytometry, Alexa488-MEK5 binding to MEKK2 mutant; AID 1530; 0.35% of 290,000 active; in the data active = percent response above about 24%, passing the limit was not always enough
MEKK2wt confirm: raises or lowers MEK5 binding to wildtype human MEKK2, retest. shares compounds with MEKK3 PB1 HTS. bead flow cytometry, Alexa488-MEK5 binding to MEKK2 WT; actives lie on both sides. binding response (% of control), % at 10 µM. 2.4% of 5,900 active. AID 1892; in the data active = binding response below about 16% or above about 210%; inactive = in between
MEKK2mut-MEK5: signal of MEK5 binding to mutant human MEKK2, retest | shares compounds with MEKK3 PB1 HTS | bead flow cytometry, Alexa488-MEK5 binding to MEKK2 mutant | percent response, % at 10 µM | 2% of 5,900 active | AID 1893; in the data active = percent response mostly above about 71%, no sharp cut-off; inactive = mostly below about 38%;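 note: higher means compound restores mutant binding toward wildtype level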
MEKK3 confirm: MEKK3-MEK5 PB1 inhibition, single concentration confirmation. shares compounds with MEKK3 PB1 HTS. bead flow cytometry, Alexa488-MEK5 binding to MEKK3; hits give low values. binding response (% of control), % at 10 µM. 1.8% of 5,900 active;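 active = binding response below 72% of control, or above a set upper limit, though filed actives all read lower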;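 note: 100% = DMSO only wells and 0% = binding blocked by excess unlabeled MEK5; lower values mean stronger disruption of MEK5 binding to MEKK3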
Starred values were filed as active, the others as inactive; · = not tested or not shown; + = active, no number; [ ] = another dose, or the depositor's remark. Hits are enriched below; roughly 2.9% of the tested compounds scored in any of these assays.

SMILES | UBC13 polyUb | MEKK2wt PB1 HTS | Apaf-1 inh | MEKK3 PB1 HTS | MEKK2mut PB1 HTS | MEKK2wt confirm | MEKK2mut-MEK5 | MEKK3 confirm
COc1cccc(NC(=O)C2CCCN2C(=O)Nc2ccccc2F)c1 (stereo not given) | 5.8 | -2.0*[inhibitor] | -10.4 | 1.0*[inhibitor] | -21.0 | 99.0 | -1.0 | 100.0
Nc1cc(=O)[nH]c(SCC(=O)N2CCC(Cc3ccccc3)CC2)n1 | 4.0 | · | 8.2 | · | · | · | · | ·
COc1ccc(NC(=O)COC(=O)CNS(=O)(=O)c2ccc(F)c(F)c2F)cc1OC | -4.1 | 105.0 | -6.6 | 135.0* | 0.0 | 103.0 | 5.0 | 107.0
Cc1cccc(C2NC(c3cccc(C)c3)C(C)C(=O)C2C)c1 (stereo not given) | -8.1 | 106.0 | 13.9 | 106.0 | 3.0 | · | · | ·
COC(=O)CCCC1=CC2=C(c3ccccc3)C(=O)C(C)(OC(=O)C3CCCC3)C(=O)C2=CN1c1ccccc1 (stereo not given) | -39.6 | 154.0* | 17.5 | 128.0* | 1.0 | 87.0 | -5.0 | 94.0
O=C(NCC1(N2CCCCC2)CCCCC1)c1cccc(S(=O)(=O)Nc2ccc(F)cc2)c1 | 14.2 | · | 0.9 | · | · | · | · | ·
C/C(CC(=O)N1CCN(C=O)CC1)=N\NC(=O)c1ccc(Cl)cc1 | 0.0 | 94.0 | 6.7 | 101.0 | -8.0 | · | · | ·
CNCc1ccccc1Sc1cccc2ccccc12 | 15.8 | 122.0 | -0.9 | 154.0* | 2.0 | 125.0 | 12.0 | 104.0
C=CCN(C#N)c1nc(OC)nc(N2CCCC2)n1 | -3.1 | 130.0 | 1.3 | 130.0* | 11.0 | 85.0 | -7.0 | 80.0
O=C(CN(C(=O)CCC(=O)Nc1ccccn1)c1ccccc1F)NCc1ccc2c(c1)OCO2 | -0.2 | 101.0 | 5.9 | 100.0 | -3.0 | · | · | ·
COc1cccc(C(=O)NCCCN2CCN(CCCNC(=O)c3cccc(OC)c3)CC2)c1 | -11.0 | 107.0 | 13.1 | 128.0* | 1.0 | 115.0 | 12.0 | 103.0
Cc1cc(N/N=C/c2ccccc2O)c2ccccc2n1 | 4.3 | 186.0* | 30.2 | 108.0 | 14.0 | 135.0 | 14.0 | 102.0
Cc1ccc(-n2c(SCC(=O)N(C)C3CCS(=O)(=O)C3)nc3ccccc3c2=O)cc1 (stereo not given) | 5.6 | 94.0 | -7.2 | 101.0 | -6.0 | · | · | ·
CN(C)S(=O)(=O)c1cccc(NC(=O)COC(=O)CNC(=O)c2ccccc2F)c1 | 16.7 | 96.0 | -22.3 | 101.0 | 5.0 | · | · | ·
CCCC(=O)NCn1nnc(-c2ccc(Cl)cc2)n1 | · | 94.0 | · | 221.0* | + | 102.0 | 1.0 | 103.0
Cc1cccc2cc(CN(Cc3nnnn3Cc3ccco3)C3CCCC3)c3nnnn3c12 | -1.9 | 107.0 | 27.4 | 111.0 | 0.0 | · | · | ·
Cc1ccc2c(c1)[nH]c1c(N3CCN(Cc4ccccc4)CC3)ncnc12 | 11.1 | 158.0* | 1.4 | 109.0 | 18.0 | 119.0 | 13.0 | 106.0
CCCc1ccc(S(=O)(=O)Nc2ccc(C)c(NS(C)(=O)=O)c2)cc1 | 1.9 | 106.0 | 14.6 | 104.0 | 1.0 | · | · | ·
COc1ccc(N2CCN(CCCNC(=O)CN3CCN(Cc4ccccc4C)C3=O)CC2)cc1 | 9.7 | 143.0* | 1.9 | 105.0 | 14.0 | 171.0 | 42.0 | 103.0
Cc1ccc(/C=C2/NC(=O)N(Cc3ccccc3)C2=O)o1 | -13.7 | 2.0*[inhibitor] | 8.7 | 108.0 | 1.0 | 89.0 | 1.0 | 95.0
CCc1ccc(NS(=O)(=O)c2cccs2)cc1 | 4.7 | 88.0 | -13.7 | 114.0 | 39.0* | 96.0 | -7.0 | 99.0
O=C(c1ccccc1)c1nnc(-c2ccccc2F)o1 | -4.3 | -1.0*[inhibitor] | 5.7 | 0.0*[inhibitor] | -16.0 | 106.0 | 2.0 | 106.0
COc1ccc2c(c1)[nH]c1c(N3CCN(Cc4ccc5c(c4)OCO5)CC3)ncnc12 | -1.2 | 152.0* | 12.7 | 114.0 | 8.0 | 146.0 | 33.0 | 107.0
COc1ccc2oc(=O)c(C(=O)NCC3CCCO3)cc2c1 (stereo not given) | 11.4 | 94.0 | -1.8 | 82.0*[inhibitor] | -7.0 | 101.0 | -6.0 | 98.0
Cc1ccc(NC(=O)Cc2nc(COC(=O)Cc3cccc(C(F)(F)F)c3)cs2)cc1 | 0.3 | · | 16.0 | · | · | · | · | ·
SMILES | UBC13 polyUb | MEKK2wt PB1 HTS | Apaf-1 inh | MEKK3 PB1 HTS | MEKK2mut PB1 HTS | MEKK2wt confirm | MEKK2mut-MEK5 | MEKK3 confirm
COc1ccc(C2=Nn3c(nnc3-c3ccccc3OC)SC2)cc1OCC1CC1 | 9.6 | · | 30.5 | · | · | · | · | ·
CCC(CO)Oc1cc(NCc2ccc(C(F)(F)F)cc2)c2ncn(C(C)C)c2c1 (stereo not given) | 5.2 | · | 25.8 | · | · | · | · | ·
COc1cc(OC)cc(C(=O)NCc2ccc3c(c2)cc(C)n3C)c1 | 9.7 | · | 15.4 | 47.0*[inhibitor] | -21.0 | 70.0 | -12.0 | 85.0
C=CCN1CCN(C(CCC)c2nnnn2Cc2ccco2)CC1 (stereo not given) | -8.4 | 101.0 | 2.8 | 99.0 | 1.0 | · | · | ·
O=C(O)CC1(CC(=O)Nc2ccc3ccccc3c2)CCCCC1 | 16.5 | -1.0*[inhibitor] | 11.5 | 1.0*[inhibitor] | -9.0 | 100.0 | 3.0 | 105.0
CCN1CCCC1CNc1ncnc2c1[nH]c1ccc(Cl)cc12 (stereo not given) | 19.2 | 125.0 | 21.5 | 101.0 | 35.0* | 119.0 | 4.0 | 90.0
Cc1cc2cc(CNC(=O)c3ccc4c(c3)OCO4)ccc2n1C | 6.8 | -11.0* | 12.4 | 65.0*[inhibitor] | -19.0 | 102.0 | 4.0 | 101.0
CC(c1ccccn1)N(Cc1ccco1)C(=S)Nc1cccc(F)c1 (stereo not given) | -1.9 | 97.0 | 4.8 | 99.0 | -4.0 | · | · | ·
Cn1c(SCC(=O)N2CCN(S(=O)(=O)c3ccc(Cl)cc3)CC2)nc2ccccc21 | -3.5 | 129.0 | 23.7 | 133.0* | 8.0 | 102.0 | 6.0 | 103.0
CCC(OC(C)=O)c1cc2c(cc1[N+](=O)[O-])OCCO2 (stereo not given) | 3.9 | 82.0 | -11.3 | 96.0 | -8.0 | · | · | ·
COc1ccc(/C=C/C(=O)Oc2ccc(/C=N/NC(=O)c3ccccc3)cc2)cc1OC | -2.7 | 102.0 | -1.6 | 138.0* | 0.0 | 94.0 | -9.0 | 94.0
Cc1cccc(-c2cc3nc4c(c(N5CCOCC5)n3n2)CCCC4)c1 | 2.9 | 97.0 | 28.6 | 94.0 | -3.0 | · | · | ·
NC(=O)c1c(NC(=O)c2cccc(N3C(=O)CCC3=O)c2)sc2c1CCCCC2 | 12.2 | 102.0 | -2.8 | 97.0 | 2.0 | · | · | ·
Cc1cccc(C)c1N(CC(=O)NCc1ccccc1)C(=O)c1csnn1 | -7.9 | 95.0 | 6.8 | 99.0 | -3.0 | · | · | ·
CCCCc1ccc(S(=O)(=O)Nc2ccc(C)c(NS(C)(=O)=O)c2)cc1 | -7.2 | 113.0 | -11.6 | 137.0* | 29.0 | 100.0 | 1.0 | 101.0
COc1ccc(C(CCN(Cc2ccc(OC)c(OC)c2)C(C)=O)C(C)C)cc1 (stereo not given) | 2.6 | 104.0 | 11.4 | 103.0 | 0.0 | · | · | ·
